Source: ChEMBL document CHEMBL5058577, “EUbOPEN Chemogenomics Library 2 (Multiplex)” (2022)

System: Fibroblast
Experiment: Multiplex assay against human fibroblast
Type: toxicity, cell-based
Outline: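 Imaging took place on a CQ1 microscope at 37°C and 5% CO2 once compound had been added to live cells stained at seeding with Hoechst33342, BioTracker Green Microtubule Cytoskeleton Dye, MitoTracker Red and Annexin V Alexa Fluor 680. CellPathfinder machine-learning gating classed cells as Hoechst high-intensity objects or normal cells, classed normal cells as having healthy, pyknosed or fragmented nuclei, and classed pyknosed cells as mitotic or apoptotic. Tubulin, mitochondrial-mass and membrane-permeability phenotypes are per cents of the healthy-nucleus cells.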

[1] = 12 h, 1 µM, compound concentration 1 uM, replicate 1
[2] = 12 h, 1 µM, compound concentration 1 uM, replicate 2
[3] = 12 h, 10 µM, compound concentration 10 uM, replicate 1
[4] = 12 h, 10 µM, compound concentration 10 uM, replicate 2
[5] = 24 h, 1 µM, compound concentration 1 uM, replicate 1
[6] = 24 h, 1 µM, compound concentration 1 uM, replicate 2
[7] = 24 h, 10 µM, compound concentration 10 uM, replicate 1
[8] = 24 h, 10 µM, compound concentration 10 uM, replicate 2
[9] = 48 h, 1 µM, compound concentration 1 uM, replicate 1
[10] = 48 h, 1 µM, compound concentration 1 uM, replicate 2
[11] = 48 h, 10 µM, compound concentration 10 uM, replicate 1
[12] = 48 h, 10 µM, compound concentration 10 uM, replicate 2

## Cc1cc(=O)n(C)c2cc(N3C(=O)CC[C@H](NS(=O)(=O)CC(C)C)[C@H]3c3ccc(Cl)cc3)ccc12
[1]
  Population Apoptotic (%): 31%
  Population Fragmented Nuclei (%): 16%
  Population Healthy Nuclei (%): 56%
  Population Hoechst High Intensity Objects (%): 2%
  Population Membrane Permeable-Phenotype (%): 0%
  Population Mitochondria Different-Phenotype (%): 4%
  Population Mitotic Cells (%): 68%
  Population Normal (%): 97%
  Population Pyknosed Nuclei (%): 26%
  Population Tubulin-Different-Phenotype (%): 34%
  Total Cell Count: 135
[2]
  Population Apoptotic (%): 38%
  Population Fragmented Nuclei (%): 20%
  Population Healthy Nuclei (%): 38%
  Population Hoechst High Intensity Objects (%): 10%
  Population Membrane Permeable-Phenotype (%): 8%
  Population Mitotic Cells (%): 62%
  Population Normal (%): 89%
  Population Pyknosed Nuclei (%): 40%
  Population Tubulin-Different-Phenotype (%): 61%
  Total Cell Count: 137
[3]
  Population Apoptotic (%): 41%
  Population Fragmented Nuclei (%): 11%
  Population Healthy Nuclei (%): 40%
  Population Hoechst High Intensity Objects (%): 3%
  Population Membrane Permeable-Phenotype (%): 1%
  Population Mitochondria Different-Phenotype (%): 8%
  Population Mitotic Cells (%): 58%
  Population Normal (%): 96%
  Population Pyknosed Nuclei (%): 48%
  Population Tubulin-Different-Phenotype (%): 86%
  Total Cell Count: 149
[4]
  Population Apoptotic (%): 18%
  Population Fragmented Nuclei (%): 26%
  Population Healthy Nuclei (%): 31%
  Population Hoechst High Intensity Objects (%): 11%
  Population Membrane Permeable-Phenotype (%): 8%
  Population Mitotic Cells (%): 82%
  Population Normal (%): 88%
  Population Pyknosed Nuclei (%): 42%
  Population Tubulin-Different-Phenotype (%): 94%
  Total Cell Count: 133
[5]
  Population Apoptotic (%): 34%
  Population Fragmented Nuclei (%): 18%
  Population Healthy Nuclei (%): 62%
  Population Hoechst High Intensity Objects (%): 2%
  Population Membrane Permeable-Phenotype (%): 1%
  Population Mitochondria Different-Phenotype (%): 4%
  Population Mitotic Cells (%): 65%
  Population Normal (%): 97%
  Population Pyknosed Nuclei (%): 18%
  Population Tubulin-Different-Phenotype (%): 24%
  Total Cell Count: 140
[6]
  Population Apoptotic (%): 50%
  Population Fragmented Nuclei (%): 26%
  Population Healthy Nuclei (%): 44%
  Population Hoechst High Intensity Objects (%): 10%
  Population Membrane Permeable-Phenotype (%): 13%
  Population Mitochondria Different-Phenotype (%): 5%
  Population Mitotic Cells (%): 50%
  Population Normal (%): 89%
  Population Pyknosed Nuclei (%): 29%
  Population Tubulin-Different-Phenotype (%): 70%
  Total Cell Count: 128
[7]
  Population Apoptotic (%): 43%
  Population Fragmented Nuclei (%): 14%
  Population Healthy Nuclei (%): 46%
  Population Hoechst High Intensity Objects (%): 10%
  Population Membrane Permeable-Phenotype (%): 0%
  Population Mitochondria Different-Phenotype (%): 19%
  Population Mitotic Cells (%): 56%
  Population Normal (%): 90%
  Population Pyknosed Nuclei (%): 39%
  Population Tubulin-Different-Phenotype (%): 88%
  Total Cell Count: 150
[8]
  Population Apoptotic (%): 42%
  Population Fragmented Nuclei (%): 28%
  Population Healthy Nuclei (%): 26%
  Population Hoechst High Intensity Objects (%): 8%
  Population Membrane Permeable-Phenotype (%): 17%
  Population Mitochondria Different-Phenotype (%): 8%
  Population Mitotic Cells (%): 57%
  Population Normal (%): 91%
  Population Pyknosed Nuclei (%): 45%
  Population Tubulin-Different-Phenotype (%): 85%
  Total Cell Count: 143
[9]
  Population Apoptotic (%): 48%
  Population Fragmented Nuclei (%): 27%
  Population Healthy Nuclei (%): 54%
  Population Hoechst High Intensity Objects (%): 2%
  Population Membrane Permeable-Phenotype (%): 1%
  Population Mitochondria Different-Phenotype (%): 2%
  Population Mitotic Cells (%): 52%
  Population Normal (%): 97%
  Population Pyknosed Nuclei (%): 18%
  Population Tubulin-Different-Phenotype (%): 27%
  Total Cell Count: 141
[10]
  Population Apoptotic (%): 46%
  Population Fragmented Nuclei (%): 35%
  Population Hoechst High Intensity Objects (%): 7%
  Population Membrane Permeable-Phenotype (%): 8%
  Population Mitochondria Different-Phenotype (%): 8%
  Population Mitotic Cells (%): 53%
  Population Normal (%): 92%
  Population Pyknosed Nuclei (%): 9%
  Population Tubulin-Different-Phenotype (%): 73%
  Total Cell Count: 142
[11]
  Population Apoptotic (%): 61%
  Population Fragmented Nuclei (%): 23%
  Population Healthy Nuclei (%): 38%
  Population Hoechst High Intensity Objects (%): 15%
  Population Membrane Permeable-Phenotype (%): 0%
  Population Mitochondria Different-Phenotype (%): 24%
  Population Mitotic Cells (%): 38%
  Population Normal (%): 84%
  Population Pyknosed Nuclei (%): 37%
  Population Tubulin-Different-Phenotype (%): 92%
  Total Cell Count: 153
[12]
  Population Apoptotic (%): 54%
  Population Fragmented Nuclei (%): 34%
  Population Healthy Nuclei (%): 37%
  Population Hoechst High Intensity Objects (%): 10%
  Population Membrane Permeable-Phenotype (%): 25%
  Population Mitochondria Different-Phenotype (%): 8%
  Population Mitotic Cells (%): 45%
  Population Normal (%): 89%
  Population Pyknosed Nuclei (%): 27%
  Population Tubulin-Different-Phenotype (%): 87%
  Total Cell Count: 141
